# Experimental data published in ChEMBL document CHEMBL6134787, “Fexinidazole optimization: enhancing anti-leishmanial profile, metabolic stability and hERG safety” (RSC Med Chem, 2024).
# Legend:
# [1] = test system: Leishmania major; assay: Antileishmanial activity against wild type Leishmania major FV1 promastigotes […] assessed as inhibition of parasite growth incubated for 72 hrs by automatic microtiter plate reader analysis; format: functional, organism-based
# Outline: (§1)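 Promastigotes were grown in Schneider's medium (4 mM glutamine, gentamicin, 10% heat-inactivated FBS, pH 6.9, 27 °C). Cells were seeded at 1.5 × 10^5/well and exposed to a concentration series for 72 h at 27 °C.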
# [2] = Hepatotoxicity against mouse TAMH cells assessed as cell viability at 62.5 uM incubated for 48 hrs by MTT assay; format: toxicity, cell-based; conditions: read-out: Activity
# Outline: (§2)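 TAMH mouse liver cells in FCS-free DMEM/F12 with 5% PANEXIN NTA, 10 mM nicotinamide and gentamicin. Seeded at 20 000/well and attached 24 h at 37 °C, 5% CO2. DMSO-diluted compounds were applied for 24 or 48 h. MTT was added for 4 h, formazan dissolved in DMSO and A570 read. Viability was background-corrected and expressed relative to DMSO controls; mean ± SD, ≥3 experiments.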
# [3] = Metabolic stability in rat liver S9 fraction assessed as compound remaining at 20 uM measured after 32 mins in presence of NADP and GSH by HPLC analysis; format: ADME, subcellular; conditions: read-out: Stability
# Outline: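 Rat liver S9 (final 4 mg/mL) in 50 mM phosphate pH 7.4 with NADPH-regenerating system (0.3 mM NADP+, 5.3 mM glucose-6-phosphate, G6PDH), 10 mM MgCl2 and 5 mM EDTA. Pre-warmed 10 min at 37 °C, then 20 μM compound and 5.5 μM GSH added. Samples taken at 0, 16 and 32 min were quenched in ice-cold acetonitrile. HPLC (254/280 nm) peak area was expressed relative to 0 min.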
# [4] = test system: RAW264.7; assay: Cytotoxicity against mouse RAW264.7 cells assessed as inhibition of cell growth incubated for 72 hrs by MTS assay; format: functional, cell-based; conditions: RAW264.7, 72 h
# Outline: (§3)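 Cells in DMEM + 10% heat-inactivated FBS with penicillin/streptomycin at 37 °C, 5% CO2. They were seeded at 1 × 10^4/well and incubated with a concentration series for 72 h at 37 °C. Viability was read by MTS/PMS assay at 490 nm and IC50 derived.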
# [5] = Cytotoxicity against mouse peritoneal macrophage assessed as inhibition of cell growth incubated for 72 hrs by giemsa staining based analysis; format: toxicity; conditions: peritoneal macrophages
# [6] = molecular target: T1, hERG (KCNH2) (Homo sapiens, UniProt Q12809); assay: Inhibition of human ERG stably overexpressed in HEK293 cells assessed as remaining activity at 6 uM incubated for 30 mins by FLIPR assay; format: toxicity, cell-based; conditions: HEK293 cells stably overexpressing hERG, read-out: Activity
# T1 sequence (Q12809 whole entry): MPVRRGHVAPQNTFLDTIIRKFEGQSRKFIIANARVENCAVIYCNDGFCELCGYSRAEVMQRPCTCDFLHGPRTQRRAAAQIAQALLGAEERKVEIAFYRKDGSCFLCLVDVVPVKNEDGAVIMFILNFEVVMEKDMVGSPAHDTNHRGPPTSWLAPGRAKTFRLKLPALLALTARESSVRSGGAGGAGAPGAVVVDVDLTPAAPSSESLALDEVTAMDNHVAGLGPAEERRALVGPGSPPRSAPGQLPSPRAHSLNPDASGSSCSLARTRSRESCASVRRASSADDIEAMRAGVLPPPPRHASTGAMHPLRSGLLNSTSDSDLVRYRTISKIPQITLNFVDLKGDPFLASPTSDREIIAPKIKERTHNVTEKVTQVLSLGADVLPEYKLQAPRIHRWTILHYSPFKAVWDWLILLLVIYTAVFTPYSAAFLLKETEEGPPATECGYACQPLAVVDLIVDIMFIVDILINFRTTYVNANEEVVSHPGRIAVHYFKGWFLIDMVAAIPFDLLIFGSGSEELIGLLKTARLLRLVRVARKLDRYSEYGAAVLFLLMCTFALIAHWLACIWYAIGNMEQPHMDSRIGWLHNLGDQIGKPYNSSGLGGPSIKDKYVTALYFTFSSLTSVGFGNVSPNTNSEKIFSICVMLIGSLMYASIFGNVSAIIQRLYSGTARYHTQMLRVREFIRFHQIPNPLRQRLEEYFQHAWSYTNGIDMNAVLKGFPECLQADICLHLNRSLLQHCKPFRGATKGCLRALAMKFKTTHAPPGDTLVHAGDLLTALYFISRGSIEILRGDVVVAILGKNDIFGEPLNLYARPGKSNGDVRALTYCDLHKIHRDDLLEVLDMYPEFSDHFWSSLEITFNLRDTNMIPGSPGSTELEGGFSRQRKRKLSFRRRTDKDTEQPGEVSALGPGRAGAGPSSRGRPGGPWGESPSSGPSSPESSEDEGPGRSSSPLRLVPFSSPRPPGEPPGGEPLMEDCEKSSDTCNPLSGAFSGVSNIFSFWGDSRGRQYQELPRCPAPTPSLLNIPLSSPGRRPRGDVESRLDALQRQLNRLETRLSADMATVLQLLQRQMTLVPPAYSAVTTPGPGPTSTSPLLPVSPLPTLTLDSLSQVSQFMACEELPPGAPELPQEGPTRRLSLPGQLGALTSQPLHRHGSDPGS
# Outline: (§4)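 HEK-293 cells stably expressing hERG, seeded at 60 000/well and grown 24 h. Compounds were added in DMSO (final 0.5%) and incubated 30 min in the dark. After 20 s baseline, Tl+ stimulus (3 mM) was added and fluorescence (ex 485/em 535 nm) recorded for 2.5 min.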
# [7] = molecular target: T1, hERG (KCNH2); assay: Inhibition of human ERG stably overexpressed in HEK293 cells assessed as remaining activity at 25 uM incubated for 30 mins by FLIPR assay; format: toxicity, cell-based; conditions: HEK293 cells stably overexpressing hERG, read-out: Activity; outline: as §4
# [8] = Metabolic stability in rat liver microsome assessed as drug metabolism measured up to 32 mins in absence of inhibitor by HPLC analysis relative to control; conditions: liver microsomes, without inhibitor
# [9] = test system: Leishmania donovani; assay: Antileishmanial activity against wild type Leishmania donovani HU3 amastigotes infected in mouse peritoneal macrophage assessed as inhibition of parasite growth incubated for 72 hrs by giemsa staining based analysis; format: functional, organism-based
# Outline: (§5)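 Mouse peritoneal macrophages in DMEM + 10% heat-inactivated FBS, penicillin/streptomycin; 1 × 10^5 cells per well on coverslips, adhered overnight at 37 °C, 5% CO2, non-adherent cells washed off. Infected overnight with late-log promastigotes at parasite:macrophage 40:1. Compound exposure 72 h at 37 °C; Giemsa stain, amastigotes per 100 macrophages counted, IC50 derived; means ± SD of 3–4 independent experiments.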
# [10] = Metabolic stability in rat liver microsome assessed as parent compound remaining at 50 degreeC measured after 32 mins after heat treatment by HPLC; conditions: liver microsomes, heat-treated
# [11] = test system: Leishmania donovani; assay: Antileishmanial activity against wild type Leishmania donovani HU3 promastigotes […] assessed as inhibition of parasite growth incubated for 72 hrs by automatic microtiter plate reader analysis; format: functional, organism-based
# [12] = Cytotoxicity against mouse L929 cells assessed as inhibition of cell growth incubated for 72 hrs by MTS assay; format: toxicity, cell-based; outline: as §3
# [13] = test system: Leishmania braziliensis; assay: Antileishmanial activity against wild type Leishmania braziliensis UA847 amastigotes infected in mouse peritoneal macrophage assessed as inhibition of parasite growth incubated for 72 hrs by giemsa staining based analysis; format: functional, organism-based
# Outline: (§6)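 Mouse peritoneal macrophages (1 × 10^5/well on coverslips, DMEM + 10% heat-inactivated FBS, penicillin/streptomycin) adhered overnight at 37 °C, 5% CO2. They were infected overnight with late-log promastigotes at a 20:1 parasite:macrophage ratio. Cells were then treated with compound for 72 h at 37 °C and Giemsa-stained. Amastigotes per 100 macrophages were counted to derive IC50; mean ± SD of 3–4 independent experiments.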
# [14] = Metabolic stability in rat liver microsome assessed as compound remaining at 20 uM measured after 32 mins in presence of NADP and GSH by HPLC analysis; format: ADME; conditions: liver microsomes, read-out: Stability
# Outline: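 Rat liver microsomes (final 2 mg/mL) in 50 mM phosphate pH 7.4 with 0.3 mM NADP+, 5.3 mM glucose-6-phosphate, G6PDH, 10 mM MgCl2 and 5 mM EDTA. 20 μM compound added at 37 °C. Aliquots at 0, 16 and 32 min were quenched in ice-cold acetonitrile and centrifuged. HPLC peak area at 254/280 nm was expressed relative to 0 min.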
# [15] = test system: Leishmania donovani; assay: Antileishmanial activity against miltefosine resistant Leishmania donovani HU3MILR40 promastigotes […] assessed as inhibition of parasite growth incubated for 72 hrs by automatic microtiter plate reader analysis; format: functional, organism-based
# Outline: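 Promastigote (free parasite) assay: Schneider's Drosophila medium with 4 mM glutamine, 25 μg mL−1 gentamicin, 10% heat-inactivated FBS, pH 6.9, 27 °C. 1.5 × 10^5 promastigotes per well exposed to a concentration series for 72 h at 27 °C.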
# [16] = test system: Leishmania donovani; assay: Antileishmanial activity against miltefosine resistant Leishmania donovani HU3MILR40 amastigotes infected in mouse peritoneal macrophage assessed as inhibition of parasite growth incubated for 72 hrs by giemsa staining based analysis; format: functional, organism-based; outline: as §5
# [17] = test system: Leishmania braziliensis; assay: Antileishmanial activity against wild type Leishmania braziliensis UA847 promastigotes […] assessed as inhibition of parasite growth incubated for 72 hrs by automatic microtiter plate reader analysis; format: functional, organism-based; outline: as §1
# [18] = molecular target: Voltage-gated inwardly rectifying potassium channel KCNH2 (Homo sapiens, UniProt Q12809); assay: Inhibition of human ERG stably overexpressed in HEK293 cells incubated for 30 mins by FLIPR assay; format: toxicity, cell-based; conditions: for IC25: human, hek293, 0.5 h, time 30 min
# Sequence of Voltage-gated inwardly rectifying potassium channel KCNH2 (Q12809 whole entry): as above
# [19] = Hepatotoxicity against human HepG2 cells assessed as cell viability at 62.5 uM incubated for 48 hrs by MTT assay; format: toxicity, cell-based; conditions: read-out: Activity
# Outline: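 HEP-G2 cells in RPMI 1640 + 10% heat-inactivated FBS, penicillin/streptomycin. Seeded at 15 000/well and attached 24 h at 37 °C, 5% CO2. Compounds were serially diluted in DMSO, with 24 or 48 h exposure. MTT (2.5 mg/mL solution) was added for 4 h, formazan dissolved in DMSO and A570 read. Viability was background-corrected against DMSO-treated cell controls; mean ± SD, ≥3 experiments.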
# [20] = test system: Leishmania amazonensis; assay: Antileishmanial activity against wild type Leishmania amazonensis LV78 amastigotes infected in mouse peritoneal macrophage assessed as inhibition of parasite growth incubated for 72 hrs by giemsa staining based analysis; format: functional, organism-based; outline: as §6
# [21] = test system: Leishmania amazonensis; assay: Antileishmanial activity against wild type Leishmania amazonensis LV78 promastigotes […] assessed as inhibition of parasite growth incubated for 72 hrs by automatic microtiter plate reader analysis; format: functional, organism-based; outline: as §1
# [22] = Hepatotoxicity against mouse TAMH cells assessed as cell viability at 7.8 to 125 uM incubated for 24 to 48 hrs by MTT assay; format: toxicity, cell-based; conditions: dose lower 7.8 µM, time lower 24 hrs, dose upper 125 µM, time upper 48 hrs, read-out: Activity; outline: as §2
# [23] = Metabolic stability in rat liver microsome assessed as parent compound remaining at 50 degreeC measured after 16 mins after heat treatment by HPLC analysis; conditions: liver microsomes, heat-treated
structure (smiles),measurement,setting,value
CSc1ccc(OCc2ncc([N+](=O)[O-])n2C)cc1 [FEXINIDAZOLE],IC50,[1],1.9 µM
same,"viability at 48 h, 62.5 µM",[2],90%
same,"remaining at 32 min, 20 µM",[3],73.4%
same,IC50,[4],> 100 µM
same,IC50 at 72 h,[5],> 82 µM
same,"activity at 0.5 h, 6 µM",[6],78%
same,"activity at 0.5 h, 25 µM",[7],34%
same,metabolised at 32 min,[8],100%
same,IC50,[9],> 10 µM
same,remaining at 32 min,[10],11%
same,IC50,[11],3.3 µM
same,IC50 at 72 h,[12],> 100 µM
same,IC50,[13],> 10 µM
same,"remaining at 32 min, 20 µM",[14],0%
same,IC50,[15],5.5 µM
same,IC50,[16],> 10 µM
same,IC50,[17],3.9 µM
same,IC50,[18],~10.7 µM
same,IC25,[18],8.6 µM
same,"viability at 48 h, 62.5 µM",[19],95%
same,IC50,[20],> 10 µM
same,IC50,[21],7 µM
CCc1ccc(OCc2ncc([N+](=O)[O-])n2C)cc1,IC50,[1],1.4 µM
same,viability at up to 125 µM,[22],> 50%
same,"remaining at 32 min, 20 µM",[3],96.4%
same,IC50,[4],> 68.5 µM
same,IC50 at 72 h,[5],> 100 µM
same,metabolised at 32 min,[8],100%
same,remaining at 16 min,[23],16%
same,IC50,[9],> 10 µM
same,IC50,[11],5 µM
same,IC50 at 72 h,[12],71.8 µM
same,IC50,[13],> 10 µM
same,"remaining at 32 min, 20 µM",[14],0%
same,IC50,[15],5.3 µM
same,IC50,[16],> 10 µM
same,IC50,[17],3.9 µM
same,IC25,[18],14.9 µM
same,IC50,[20],> 10 µM
same,IC50,[21],4.5 µM
